From PubChem
H69AR growth 86K = growth inhibitors of human H69AR lung tumor cells; H69AR lung tumor viability, ATP luminescence, 72 h; hits give low values; viability, % at 10 µM; actives 6% (n = 85,000); AID 598;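 active = viability at or below 40%; inactive = viability above 40%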;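 note: multidrug resistant small cell line overexpressing MRP-1 efflux transporter; 100% = mean luminescence of untreated control wells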
bCat KO growth = beta-catenin-lacking colon tumor cell growth suppression; HCT116 beta-catenin knockout viability, CellTiter-Glo, 60 h; hits give low values; viability, % at 10 µM; actives 1.5% (n = 140,000); AID 818;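 active = viability at or under a set limit, the compound median less 4 SD, cut at about 6% in these data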;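 note: 0% = Hyamine 1622 control at 20 µM and 100% = untreated cell control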
Fibroblast inh = blocks proliferation of human lung fibroblasts; LL 47 human lung fibroblast viability, ATP luminescence; hits give low values; viability, % at 10 µM; actives 1.1% (n = 85,000); AID 719;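 active = viability at or below 50% in the single dose screen; inactive = viability above 50%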;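 note: compound exposure lasted 72 h before the ATP readout; 100% = median luminescence of untreated cell-only wells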
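Signal: luminescent ATP detection, CellTiter-Glo; assay system: LL 47 human lung fibroblasts; input: 1,150 cells/well; incubation: overnight cell rest, 72 h compound treatment at 37 °C; measure: % viability versus median cells-only luminescence; medium: IMEM growth medium with 15% fetal bovine serum; dosing: compound addition at 0.1% DMSO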
PTEN del growth = growth suppressors of cells with PTEN tumor suppressor deletion; HCT116 PTEN-null viability, CellTiter-Glo, 60 h; hits give low values; viability, % at 10 µM; actives 1.2% (n = 140,000); AID 827;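 active = viability at or below a set limit, 4 SD under the median of all tested compounds, cut at about 3.7% in these data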;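 note: PTEN knockout HCT116 line with beta catenin targeted HCT116 as companion control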
HUVEC inhibit = blocks proliferation of human endothelial cells. HUVEC proliferation, CellTiter-Glo luminescence, 72 h; hits give low values. viability, % at 10 µM (by protocol). actives 1.1% (n = 86,000). AID 648;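 active = viability at or below 30%; inactive = viability above 30%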;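 note: 100% = median luminescence of DMSO-only cell control wells on each plate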
The depositor's hits bear a star. Shown is part of a subset that was picked to be rich in hits.

How did Nc1c(C(=O)Nc2cccc(Cl)c2Cl)sc2nc(-c3cccnc3)ccc12 do in these assays?
bCat KO growth: 1.5*; PTEN del growth: 1.3*

How did CN1CCN(CCCNc2nc3ccccc3c3nc(-c4ccccc4)nn23)CC1 do in these assays?
H69AR growth 86K: 28*; Fibroblast inh: 67; HUVEC inhibit: 70

How did CCCCn1c(NC(=O)C2CCCCC2)nc2ccccc21 do in these assays?
H69AR growth 86K: 54; bCat KO growth: 5.2*; Fibroblast inh: 57; PTEN del growth: 9; HUVEC inhibit: 61

What do the screens show for `COCCn1c(=NC(=O)CSCC(=O)Nc2cc(C)on2)sc2cc(C(=O)OC)ccc21`?
bCat KO growth: 80; PTEN del growth: 0.5*

What do the screens show for `CC(C)CN(CC(C)C)C(=O)CCCC(=O)N(CC(C)C)CC(C)C`?
bCat KO growth: 85; PTEN del growth: 85

Results for CC(=O)OCC(=O)[C@H]1CC[C@H]2[C@@H]3CCC4=CC(=O)CC[C@]4(C)[C@H]3CC[C@]12C ?
H69AR growth 86K: 78; bCat KO growth: 81; Fibroblast inh: 93; PTEN del growth: 88; HUVEC inhibit: 54

What do the screens show for `COC(=O)c1c(C)oc2c1cc(NS(=O)(=O)c1cccs1)c1ccccc12`?
H69AR growth 86K: 20*; bCat KO growth: 84; Fibroblast inh: 86; PTEN del growth: 86; HUVEC inhibit: 53

Results for CCN(CC)c1ccc(NC(=O)c2cccc(F)c2)c(C)c1 ?
H69AR growth 86K: 28*; bCat KO growth: 16; Fibroblast inh: 52; PTEN del growth: 22; HUVEC inhibit: 60

What do the screens show for `CCOC(=O)c1ccc(NC(=O)Cn2ncc(Cl)c(Cl)c2=O)cc1`?
bCat KO growth: 1.7*; PTEN del growth: 1.8*

Results for Clc1ccc(CNCc2cccs2)c(Cl)c1 ?
bCat KO growth: 96; PTEN del growth: 96

How did COCC(C)NC(=O)CCS(=O)(=O)c1nc(-c2ccc(OC)cc2)cc(C(F)(F)F)n1 (stereo not drawn) do in these assays?
bCat KO growth: 91; PTEN del growth: 101

What do the screens show for `COc1cccc(C(=O)Nc2ccc(N3CCN(Cc4ccccc4)CC3)cc2)c1`?
H69AR growth 86K: 70; bCat KO growth: 66; Fibroblast inh: 99; PTEN del growth: 77; HUVEC inhibit: 104

What do the screens show for `COc1ccc(/C(C)=N/OCC(=O)N2CC3(C)CC2CC(C)(C)C3)cc1` (stereo not drawn)?
bCat KO growth: 83; PTEN del growth: 80

Results for Oc1c(C(c2ccco2)N2CCN(C(c3ccccc3)c3ccccc3)CC2)sc2ncnn12 (stereo not drawn) ?
H69AR growth 86K: 33*; bCat KO growth: 51; Fibroblast inh: 94; PTEN del growth: 47; HUVEC inhibit: 88

Results for N#C/C(=C/c1ccc(N2CCCC2)c([N+](=O)[O-])c1)c1nc2ccccc2[nH]1 ?
bCat KO growth: 84; PTEN del growth: 80

How did Cc1cc(C(=O)CN2CCCC(C)C2)c(C)n1-c1ccc(F)cc1 (stereo not drawn) do in these assays?
bCat KO growth: 94; PTEN del growth: 98

What do the screens show for `CC1=C/C(=N\NC(=O)c2ccccc2)CC1`?
bCat KO growth: 98; PTEN del growth: 109

What do the screens show for `O=C1CC(N2CCC(O)(c3ccc(Br)cc3)CC2)C(=O)N1c1ccc(Cl)cc1` (stereo not drawn)?
bCat KO growth: 102; PTEN del growth: 101

How did COc1ccc(NC(=O)c2ccc(S(=O)(=O)N3CCOCC3)cc2)c(OC)c1 do in these assays?
H69AR growth 86K: 95; bCat KO growth: 108; Fibroblast inh: 103; PTEN del growth: 100; HUVEC inhibit: 85

Results for CCCc1cc(-c2[nH]ncc2-c2ccc3c(c2)OCCCO3)c(O)cc1OC ?
H69AR growth 86K: 18*; bCat KO growth: 63; Fibroblast inh: 80; PTEN del growth: 62; HUVEC inhibit: 5.5*

Results for Cc1c(C(=O)Nc2ccc(F)cc2)oc2ccc(S(=O)(=O)N3CCCC3)cc12 ?
H69AR growth 86K: 71; bCat KO growth: 98; Fibroblast inh: 103; PTEN del growth: 98; HUVEC inhibit: 95

How did O=C(c1coc(=O)c(Br)c1)N1CCCc2ccccc21 do in these assays?
H69AR growth 86K: -0.6*; bCat KO growth: 91; Fibroblast inh: 85; PTEN del growth: 84; HUVEC inhibit: 85

What do the screens show for `Oc1ccccc1-c1cc(-c2ccccc2Cl)[nH]n1`?
H69AR growth 86K: 22*; bCat KO growth: 21; Fibroblast inh: 101; PTEN del growth: 39; HUVEC inhibit: 25*

Results for COc1ccc(/C=C2/CCc3ccccc3C2=O)cc1OC ?
bCat KO growth: 38; PTEN del growth: 39

How did CC(=O)Oc1c(S(=O)(=O)c2ccc(C)cc2)c(C)nn1C(C)(C)C do in these assays?
H69AR growth 86K: 91; bCat KO growth: 104; Fibroblast inh: 102; PTEN del growth: 100; HUVEC inhibit: 108

How did CN1C(=O)CC(C(=O)Nc2ccc(F)cc2)SC1=Nc1ccc2c(c1)OCO2 (stereo not drawn) do in these assays?
H69AR growth 86K: 90; bCat KO growth: 89; Fibroblast inh: 91; PTEN del growth: 83; HUVEC inhibit: 86

What do the screens show for `C=CCn1c(SCc2nc3ccccc3c(=O)[nH]2)nnc1-c1cc2cc(Cl)ccc2o1`?
H69AR growth 86K: 17*; bCat KO growth: 70; Fibroblast inh: 92; PTEN del growth: 76; HUVEC inhibit: 65

What do the screens show for `COc1cc2c3nnc(-c4ccc(F)cc4)c-3cn(Cc3cccc(C)c3)c2cc1OC`?
H69AR growth 86K: 1.1*; bCat KO growth: 82; Fibroblast inh: 3.2*; PTEN del growth: 74; HUVEC inhibit: 2.3*

What do the screens show for `CCCN1Cc2cccc(C(=O)Nc3ccc(N4CCN(CC)CC4)cc3)c2C1=O`?
H69AR growth 86K: 22*; Fibroblast inh: 103; HUVEC inhibit: 84

Results for CCC1(C)Cc2c(sc3nc(SC)n(Cc4ccccc4)c(=O)c23)CO1 (stereo not drawn) ?
H69AR growth 86K: 97; bCat KO growth: 75; Fibroblast inh: 94; PTEN del growth: 78; HUVEC inhibit: 123

What do the screens show for `O=c1cc(CN2CCN(c3ccccc3F)CC2)c2cc(O)c(-c3ccccc3)cc2o1`?
bCat KO growth: 83; PTEN del growth: 73

What do the screens show for `COc1ccc2nc(NC(=O)C(NS(=O)(=O)c3cccc4nsnc34)C(C)C)sc2c1` (stereo not drawn)?
bCat KO growth: 87; PTEN del growth: 96

Results for CCOC(=O)c1c(C)[nH]c(C(=O)CN2C(=O)NC(CC)(c3ccccc3)C2=O)c1C (stereo not drawn) ?
H69AR growth 86K: 37*; bCat KO growth: 75; Fibroblast inh: 94; PTEN del growth: 62; HUVEC inhibit: 100

Results for CCCn1c(NC(=O)c2cccc(S(=O)(=O)N3CCCC3)c2)nc2ccccc21 ?
H69AR growth 86K: 17*; bCat KO growth: 2.9*; Fibroblast inh: 53; PTEN del growth: 2.0*; HUVEC inhibit: 52
